Measurements taken from ChEMBL document CHEMBL4732146, “Nitric oxide-donating and reactive oxygen species-responsive prochelators based on 8-hydroxyquinoline as anticancer agents” (Eur J Med Chem, 2021).
The source made the active and inactive calls. The calls are words filed in the database; no cut-off is given here.

Key:
[1] = Prodrug activation in peroxynitrite ONOO- assessed as drug decomposition at 100 uM measured after 1 hr by RP-HPLC analysis
In short: (§1)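 Compound (100 µM) incubated at 37 °C for 1 h with one of: ROS species (1 mM), NO solution (1 mM), GSH (200 µM), CuCl₂ (10 µM) or FeCl₃ (10 µM). Percent decomposed was determined by RP-HPLC (ODS column, 0.1% TFA water/methanol gradient, 1 mL/min, 256 nm).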

[2] = Stability of compound in presence of Cu2+ at 100 uM measured after 1 hr by RP-HPLC analysis; format: physicochemical; in short: as §1
[3] = Prodrug activation in OH at 100 uM measured after 1 hr by RP-HPLC analysis; in short: as §1
[4] = Cytotoxicity against human RWPE2 cells assessed as reduction in cell viability measured after 48 hrs by MTT assay; format: cell-based; details: RWPE2, 48 h
In short: (§2)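 Cells seeded 6 × 10⁴ per well, cultured 24 h at 37 °C under 5% CO₂, then exposed to compound for 48 h, with or without 50 µM CuCl₂ or FeCl₃ co-incubation. MTT added for 4 h at 37 °C, formazan dissolved in DMSO, A490 read. IC50 reported as mean (SD), n = 3.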

SW1990 [5] = test: Induction of apoptosis in human SW1990 cells at 12 uM measured after 24 hrs in presence of NO scavenger Carboxyl-PTIO by Annexin V-FITC/propidium iodide staining based flow cytometry; format: functional, cell-based
In short: (§3)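 SW1990 cells seeded 5 × 10⁵ per well and grown 24 h, then treated 24 h at 8 or 12 µM. Optional 1 h pretreatment with 20 mM NAC or 50 µM carboxyl-PTIO before 12 µM treatment. Cells stained with annexin V-FITC 15 min and PI 5 min at room temperature in the dark, then analysed by flow cytometry. Mean ± SD, n = 3.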

[6] = Drug metabolism in human SW1990 cells assessed as nitric oxide release by measuring increase in 3-nitrotyrosine-containing cytochrome-c expression at 8 to 12 uM measured after 24 hrs by Western blot analysis; format: ADME, cell-based; details: sw1990, 24 h
In short: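 SW1990 cells treated 24 h, or pretreated 1 h with carboxyl-PTIO (50 µM) before 24 h treatment. Mitochondrial proteins extracted and lysed (30 µg/lane), run on SDS-PAGE, blotted to PVDF and probed with anti-3-nitrotyrosine antibody. Mean ± SD, n = 3.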

SW1990 [7] = test: Cytotoxicity against human SW1990 cells assessed as reduction in cell viability measured after 48 hrs by MTT assay; format: functional, cell-based; details: SW1990, 48 h; in short: as §2
PANC-1 = test: Cytotoxicity against human PANC-1 cells assessed as reduction in cell viability measured after 48 hrs by MTT assay; format: functional, cell-based; details: PANC-1, 48 h; in short: as §2
[8] = Prodrug activation in tBuO at 100 uM measured after 1 hr by RP-HPLC analysis; in short: as §1
[9] = Prodrug activation in NO at 100 uM measured after 1 hr by RP-HPLC analysis; in short: as §1
SW1990 [10] = test: Cytotoxicity against human SW1990 cells assessed as reduction in cell viability measured after 48 hrs in presence of CuCl2 by MTT assay; format: functional, cell-based; details: SW1990, 48 h; in short: as §2
SW1990 [11] = test: Induction of apoptosis in human SW1990 cells assessed as decrease in Bcl-2 expression at 8 to 12 uM measured after 24 hrs by Western blot analysis; format: functional, cell-based; details: dose 8-12 µM
In short: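 SW1990 cells seeded 5 × 10⁵ per well and grown 24 h at 37 °C, then treated 24 h. Lysates quantified by BCA, resolved by SDS-PAGE and transferred to nitrocellulose. Blocked in 5% milk, probed overnight at 4 °C for cleaved caspase-3, cleaved caspase-9, Bax and Bcl-2, then HRP secondary 2 h. ECL detection.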

[12] = Metal chelating activity assessed as compound-Cu2+ complex formation by measuring change in wavelength at 50 uM measured after 40 mins in presence of H2O2 by UV spectrophotometric method
In short: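 Compound at 50 µM final in PBS (10 mM, pH 7.4) with 50 µM CuCl₂ and H₂O₂ (500 µM, 10 eq.). UV spectrum tracked over 40 min at room temperature, following peaks at 240, 382 and 210 nm.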

SW1990 [13] = test: Cytotoxicity against human SW1990 cells assessed as reduction in cell viability at 10 to 20 uM measured after 48 hrs in presence of ROS quencher NAC by MTT assay; format: functional, cell-based; details: dose 10-20 µM
In short: (§4)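 SW1990 cells pretreated 1 h at 37 °C with 20 mM NAC or 50 µM carboxy-PTIO, then treated 48 h with compound at 10 or 20 µM. Percent cell death by MTT (A490). Mean ± SD, n = 3.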

[14] = Stability of compound in presence of Fe3+ at 100 uM measured after 1 hr by RP-HPLC analysis; format: physicochemical; in short: as §1
SW1990 [15] = test: Cytotoxicity against human SW1990 cells assessed as reduction in cell viability measured after 48 hrs in presence of FeCl3 by MTT assay; format: functional, cell-based; details: SW1990, 48 h; in short: as §2
[16] = Prodrug activation in ClO- at 100 uM measured after 1 hr by RP-HPLC analysis; in short: as §1
[17] = Stability of compound in pH 7.4 PBS buffer assessed as parent compound remaining measured after 24 hrs by RP-HPLC analysis; format: physicochemical; details: read-out: Stabilty
In short: (§5)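 Compound (1 µM) stirred at 37 °C either in PBS (pH 5.0, 7.4 or 10.0) containing 5% DMSO or in DMEM with 10% FBS. Aliquots were analysed by RP-HPLC (0.1% TFA water/methanol gradient, 256 nm) for remaining intact compound, up to 24 h.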

[18] = Metal chelating activity assessed as compound-Cu2+ complex formation by measuring intracellular HO level in human SW1990 cells at 10 uM measured after 1 hr in presence of CuCl2 and HO radical scavenger tempol by HO probe based confocal laser scanning microscopic analysis; format: cell-based
In short: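 SW1990 cells at 80% confluence were loaded with 20 µM HO· probe at 37 °C for 30 min and rinsed. They then received 50 µM CuCl₂, followed by 10 µM compound for 1 h. For the scavenger arm, 1 mM tempol was given for 30 min before CuCl₂. CLSM imaging at λex 570 / λem 650 nm gave mean intensity; n = 3.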

[19] = Cytotoxicity against human H6C7 cells assessed as reduction in cell viability measured after 48 hrs by MTT assay; format: cell-based; details: H6C7, 48 h; in short: as §2
SW1990 [20] = test: Induction of apoptosis in human SW1990 cells at 12 uM measured after 24 hrs in presence of ROS quencher NAC by Annexin V-FITC/propidium iodide staining based flow cytometry; format: functional, cell-based; in short: as §3
SW1990 [21] = test: Cytotoxicity against human SW1990 cells assessed as reduction in cell viability at 10 to 20 uM measured after 48 hrs in presence of NO scavenger Carboxyl-PTIO by MTT assay; format: functional, cell-based; details: dose 10-20 µM; in short: as §4
[22] = Stability of compound in pH 10 PBS buffer assessed as parent compound remaining measured after 24 hrs by RP-HPLC analysis; format: physicochemical; details: read-out: Stabilty; in short: as §5

Drug degradation [1]: 20.8%
Stabilty [2]: Stable
Drug metabolism [3]: Metabolite_Notdetected
Drug metabolism [6]: Metabolite_Detected
Drug metabolism [8]: Metabolite_Notdetected
Drug metabolism [9]: Metabolite_Notdetected
Activity [12]: 210 nm
Stabilty [14]: Stable
Drug metabolism [16]: Metabolite_Notdetected
remaining at 24 h [17]: > 80%
remaining at 24 h [22]: > 80%
Compound: O=C(NCCCOc1no[n+]([O-])c1S(=O)(=O)c1ccccc1)c1ccc2cccc(OCc3ccc(B(O)O)cc3)c2n1
IC50 [4]: 35.6 µM
Activity (SW1990 [5]): inactive
IC50 (SW1990 [7]): 8.83 µM
IC50 (PANC-1): 10.5 µM
IC50 (SW1990 [10]): 1.2 µM
Activity (SW1990 [11]): Active
Activity (SW1990 [13]): inactive
IC50 (SW1990 [15]): 15.4 µM
Activity [18]: inactive
IC50 [19]: > 50 µM
Activity (SW1990 [20]): inactive
Activity (SW1990 [21]): inactive
